Assay [1] concerns MCF7. The experiment in a line: Downregulation of HMGB1 expression in human MCF7 cells at 1.5 uM measured up to 24 hrs by Western blot analysis. The class given is functional, cell-based. The gist of the method: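 MCF-7 (1.5 µM) or MDA-MB-231 (3 µM) cells treated for indicated times. Adherent and floating cells lysed in RIPA with 1 mM PMSF, 4°C for 1 h. Equal protein run on 10-15% SDS-PAGE, transferred to PVDF, blocked with milk or BSA, probed with primary then HRP secondary antibodies, ECL detection; β-actin as loading control.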
For orientation: Immunoblotting shows a protein as a band on a membrane.

For assay [2], the target named is T1, Bromodomain-containing protein 4 (Homo sapiens, UniProt O60885). The experiment in a line: Inhibition of recombinant human BRD4 bromodomain-2 (342 to 460 residues) expressed in Escherichia coli expression system after 120 mins by TR-FRET assay.
Assay [3] concerns MDA-MB-231. The assay is described as follows: Induction of autophagy in human MDA-MB-231 cells assessed as increase in LC3-2 expression at 3 uM by Western blot analysis. Particulars: TDE = time-dependent effect. The format is functional, cell-based. The method, boiled down: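 MDA-MB-231 cells (DMEM, 10% FBS, 37 °C, 5% CO2) exposed to 3 μM for indicated times. Adherent and floating cells collected, lysed in RIPA with 1 mM PMSF at 4 °C for 1 h. Protein quantified by DC assay, resolved on 10-15% SDS-PAGE, blotted to PVDF, ECL detection.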

Assay [4] addresses T1, Bromodomain-containing protein 4. The assay is described as follows: Inhibition of BRD4 in human MDA-MB-231 cells assessed as downregulation of AKT phosphorylation at ser473 at 3 uM measured up to 36 hrs by Western blot analysis. The format is cell-based. The gist of the method: (§1)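 MCF-7 (1.5 μM) or MDA-MB-231 (3 μM) cells treated for indicated times. Adherent and floating cells lysed in RIPA with 1 mM PMSF. Equal protein run on 10-15% SDS-PAGE, blotted to PVDF, blocked in milk or BSA, HRP/ECL detection. β-actin loading control.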

Assay [5] relates to Mus musculus. The assay is described as follows: Induction of LC3 accumulation in BALB/c mouse xenografted with human MCF7 cells at 100 mg/kg, ig administered once a day for 24 days by Western blot analysis. The class given is functional, organism-based. The gist of the method: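 Tumor tissues excised from MCF-7 or MDA-MB-231 xenograft mice were lysed and analysed by western blot for BRD4, c-Myc, LC3 and cleaved caspase-3.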
In general terms: A xenograft is tissue or cells of one species grown in another, often human tumour cells in immunodeficient mice.

For assay [6], the system named is MCF7. The experiment in a line: Induction of autophagy in human MCF7 cells assessed as LC3 lipidation at 1.5 uM in presence of ATG5 siRNA by Western blot analysis. The class given is functional, cell-based.
Assay [7] relates to MDA-MB-231. The experiment in a line: Induction of autophagy in human MDA-MB-231 cells assessed as reduction in cell viability at 3 uM administered at 1 hr post […] addition by MTT assay. The format is functional, cell-based. The gist of the method:
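MDA-MB-231 cells seeded at 5×10^4 cells/ml and grown 24 h. 3-MA (1 mM) added 1 h before 3 μM test agent. MTT (5 mg/ml) for 4 h, formazan dissolved in DMSO, absorbance read at 570 nm.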
(Tetrazolium assays rely on reduction of a dye to a coloured formazan, in cell work by metabolically active cells.)

Assay [8] has as its system MDA-MB-231. The assay is described as follows: Antitumor activity against human MDA-MB-231 cells xenografted in nude BALB/c mouse assessed as reduction in tumor weight at 25 to 100 mg/kg, ig administered once a day for […] measured every 3 days relative to control. The class given is functional, organism-based. The method, boiled down: (§2)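 Female BALB/c nude mice, 6-8 weeks, 20-22 g, injected subcutaneously with 5×10^6 MCF-7 or MDA-MB-231 cells. At 100 mm³ tumor volume (V = L×W²/2), split into four groups: 25, 50 or 100 mg/kg intragastric once daily for 24 or 27 days, or vehicle. Tumor volume and body weight measured every 3 days; tumors excised and weighed at end. MCF-7 n=7, MDA-MB-231 n=6 per group.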

The species entered for assay [9] is Homo sapiens. The experiment in a line: Increase in p53 interaction with AMPK in human MCF7 cells at 1.5 uM by co-immunoprecipitation assay. The format is cell-based. The method, boiled down: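 Cells left untreated or treated, then lysed in RIPA (40 mM Tris-HCl pH 7.5, 150 mM NaCl, 0.5% NP-40, protease inhibitors, 5% glycerol, 10 mM NaF). Lysates incubated overnight at 4°C with BRD4 or p53 antibodies plus protein A/G beads, washed 3 times, resolved on 10% SDS-PAGE. Blots probed for p53 and AMPKα; inputs checked for BRD4, p53 and AMPKα.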

Assay [10] has as its system MCF7. The experiment in a line: Induction of autophagy in human MCF7 cells assessed as assessed as cytoplasmic vacuolization. The class given is functional, cell-based.
For assay [11], the system named is Mus musculus. The assay is described as follows: In vivo Antiproliferative activity in BALB/c mouse xenografted with human MCF7 cells assessed as increase in LC3 expression at 100 mg/kg, ig administered once a day for 24 days by hematoxylin-staining based immunohistochemistry analysis. The format is functional, organism-based. The gist of the method: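 Xenograft tumors from vehicle and 100 mg/kg groups were formalin-fixed and sectioned. Antigen retrieval by microwaving in EDTA buffer (pH 8.0) or citrate buffer (pH 6.0). […] Percentage of positive staining quantified.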

For assay [12], the target named is T1, Bromodomain-containing protein 4. The experiment in a line: Inhibition of BRD4 in human MCF7 cells assessed as reduction in ATG13 protein expression at 1.5 uM up to 36 hrs by Western blot analysis. The format is cell-based. The gist of the method:
as §1

In assay [13] the test system is MDA-MB-231. The experiment in a line: Induction of autophagy in human MDA-MB-231 cells assessed as cytoplasmic vacuolization at 3 uM by electron microscopy. The class given is functional, cell-based. The gist of the method:
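MCF-7 (1.5 µM) or MDA-MB-231 (3 µM) cells treated for indicated times. Cytoplasmic vacuoles examined by transmission electron microscopy.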

The target in assay [14] is Bromodomain-containing protein 2 (Homo sapiens, UniProt P25440). The experiment in a line: Inhibition of recombinant human N-terminal GST-tagged BRD2 bromodomain-1 (65 to 187 residues) expressed in Escherichia coli expression system after 120 mins by TR-FRET assay. The method, boiled down: (§3)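 TR-FRET bromodomain binding. Recombinant BRD domain, BET ligand and test agent in 20 μl assay buffer with 1% DMSO final. Incubated 120 min at room temperature. Blank lacks BET ligand.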

Assay [15] addresses Bromodomain-containing protein 3 (Homo sapiens, UniProt Q15059). The experiment in a line: Inhibition of recombinant human N-terminal GST-tagged BRD3 bromodomain-1 (29 to 145 residues) expressed in Escherichia coli expression system after 120 mins by TR-FRET assay. The method, boiled down: as §3
In assay [16] the test system is MCF7. The assay is described as follows: Antitumor activity against human MCF7 cells xenografted in ig dosed nude BALB/c mouse assessed as tumor growth inhibition administered once a day for 24 days measured every 3 days relative to control. The class given is functional, organism-based. The gist of the method:
as §2

Assay [17] has as its system Mus musculus. The assay is described as follows: Induction of cleavage of caspase-3 in BALB/c mouse xenografted with human MCF7 cells at 100 mg/kg, ig administered once a day for 24 days by Western blot analysis. The class given is functional, organism-based. The gist of the method: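 Female BALB/c nude mice (6-8 weeks) given 5×10^6 MCF-7 or MDA-MB-231 cells subcutaneously. At 100 mm3 tumours, dosed intragastrically once daily (25, 50, 100 mg/kg, or vehicle) for 24 or 27 days. Excised tumours lysed and probed by western blot for caspase-3 cleavage.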

The target in assay [18] is T1, Bromodomain-containing protein 4. The assay is described as follows: Inhibition of recombinant human BRD4 bromodomain-1 (49 to 170 residues) expressed in Escherichia coli expression system after 120 mins by TR-FRET assay.
The target is the same in assay [19]. The experiment in a line: Inhibition of BRD4 in human MDA-MB-231 cells assessed as increase in ATG13 phosphorylation at ser318 at 3 uM up to 36 hrs by Western blot analysis. The class given is cell-based. The method, boiled down: as §1

Experimental findings from ChEMBL document CHEMBL4028911, “Discovery of a Small-Molecule Bromodomain-Containing Protein 4 (BRD4) Inhibitor That Induces AMP-Activated Protein Kinase-Modulated Autophagy-Associated Cell Death in Breast Cancer” (J Med Chem, 2017) are described below.

Active and inactive are the calls of the source. No cut-off for these calls is given here.

In general, IC50 refers to the point on the concentration scale where inhibition reaches its midpoint.

Bromodomain-containing protein 3, sequence (Q15059 whole entry, the tested form may be a part): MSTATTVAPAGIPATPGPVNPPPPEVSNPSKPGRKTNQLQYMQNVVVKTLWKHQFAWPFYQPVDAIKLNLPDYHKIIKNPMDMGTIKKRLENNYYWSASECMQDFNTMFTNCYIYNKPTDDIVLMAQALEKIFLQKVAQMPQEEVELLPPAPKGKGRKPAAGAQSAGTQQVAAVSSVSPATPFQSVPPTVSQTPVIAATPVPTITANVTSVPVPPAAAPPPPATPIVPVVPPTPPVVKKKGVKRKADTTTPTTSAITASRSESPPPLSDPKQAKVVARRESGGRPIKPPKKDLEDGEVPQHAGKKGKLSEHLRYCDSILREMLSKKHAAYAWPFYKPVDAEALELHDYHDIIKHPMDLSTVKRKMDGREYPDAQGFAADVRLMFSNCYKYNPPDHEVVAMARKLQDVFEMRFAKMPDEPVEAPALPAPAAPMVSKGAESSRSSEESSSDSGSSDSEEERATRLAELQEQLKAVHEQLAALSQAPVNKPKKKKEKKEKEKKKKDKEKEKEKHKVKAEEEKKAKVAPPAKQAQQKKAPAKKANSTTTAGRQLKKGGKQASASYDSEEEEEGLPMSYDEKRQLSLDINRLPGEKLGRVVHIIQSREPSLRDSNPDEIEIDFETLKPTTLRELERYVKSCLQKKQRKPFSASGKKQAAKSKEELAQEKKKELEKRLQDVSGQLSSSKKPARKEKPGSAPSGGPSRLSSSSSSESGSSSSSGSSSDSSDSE
Bromodomain-containing protein 2, sequence (P25440 whole entry, the tested form may be a part): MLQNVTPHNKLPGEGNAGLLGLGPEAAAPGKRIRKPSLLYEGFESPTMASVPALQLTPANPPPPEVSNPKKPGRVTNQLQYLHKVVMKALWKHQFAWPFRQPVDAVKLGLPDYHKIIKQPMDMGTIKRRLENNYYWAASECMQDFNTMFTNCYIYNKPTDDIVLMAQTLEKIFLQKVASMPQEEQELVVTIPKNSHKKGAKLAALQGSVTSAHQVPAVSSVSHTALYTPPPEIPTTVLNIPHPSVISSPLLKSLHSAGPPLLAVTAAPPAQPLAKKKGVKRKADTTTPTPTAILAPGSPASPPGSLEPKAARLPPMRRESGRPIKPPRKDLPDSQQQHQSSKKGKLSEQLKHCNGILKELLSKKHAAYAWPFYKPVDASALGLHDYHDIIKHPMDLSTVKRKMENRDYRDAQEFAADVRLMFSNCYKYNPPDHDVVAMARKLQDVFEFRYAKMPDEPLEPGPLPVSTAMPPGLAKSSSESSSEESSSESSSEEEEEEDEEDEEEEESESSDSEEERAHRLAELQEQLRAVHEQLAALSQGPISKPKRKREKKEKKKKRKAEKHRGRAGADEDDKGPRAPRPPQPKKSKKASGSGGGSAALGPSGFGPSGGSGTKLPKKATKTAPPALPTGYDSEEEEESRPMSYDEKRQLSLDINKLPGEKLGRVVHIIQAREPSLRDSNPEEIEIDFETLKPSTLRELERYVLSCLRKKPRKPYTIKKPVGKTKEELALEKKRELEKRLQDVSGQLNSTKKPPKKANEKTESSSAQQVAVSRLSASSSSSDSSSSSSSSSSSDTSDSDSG

Regarding `Cc1cc(-c2nc3sc4c(c3c(=O)[nH]2)CCN(C)C4)cc(C)c1O`, the outcome in assay [1], in [5], in assay [8], in assay [9], in assay [10] and in [11] was Active. In addition, the result in assay [13] and in [17] was Active. The half-maximal inhibitory concentration (IC50) in assay [2] is 930 nM; in assay [14], 24600 nM; in assay [15], above 100000 nM; in [18], 470 nM. The Activity entry in assay [3] was “Tde”. For the same compound, the inhibition result in assay [4], in [12] and in [19] was “Active” throughout. The result in assay [6] and in [7] was inactive. For the same compound, the TGI entry in assay [16] was “Dose-dependent effect”.
